Bioassay records: PubChem, several laboratories
MEKK2mut PB1 HTS = signal of MEK5 binding to mutant human MEKK2 PB1 domain. bead flow cytometry, Alexa488-MEK5 binding to MEKK2 mutant. AID 1530. hit rate 0.35% among 290,000. percent response, % at 10 µM; in the data active = percent response above about 24%, passing the limit was not always enough
MEKK2 WT-MEK5 = raises or lowers MEK5 binding to wildtype human MEKK2 PB1 domain; Q9Y2U5; binding response (% of control), % at 10 µM; bead flow cytometry, Alexa488-MEK5 binding to MEKK2 WT; actives lie on both sides; hit rate 1.1% among 290,000; in the data active = binding response below about 67% or above about 130%
UCH37 inh = human UCH37 deubiquitinating enzyme inhibition; hit rate 0.33% among 330,000; purified proteasome/UCH37, Ub-AMC cleavage fluorescence; AID 588478; inhibition, % (concentration not given with the values); Q9Y5K5;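 active = mean inhibition over replicate wells above about 20%, limit read from the data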;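 note: 0% = compound-free wells with enzyme and 100% = wells lacking proteasome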
Target sequence (Q9Y5K5 whole entry, looked up): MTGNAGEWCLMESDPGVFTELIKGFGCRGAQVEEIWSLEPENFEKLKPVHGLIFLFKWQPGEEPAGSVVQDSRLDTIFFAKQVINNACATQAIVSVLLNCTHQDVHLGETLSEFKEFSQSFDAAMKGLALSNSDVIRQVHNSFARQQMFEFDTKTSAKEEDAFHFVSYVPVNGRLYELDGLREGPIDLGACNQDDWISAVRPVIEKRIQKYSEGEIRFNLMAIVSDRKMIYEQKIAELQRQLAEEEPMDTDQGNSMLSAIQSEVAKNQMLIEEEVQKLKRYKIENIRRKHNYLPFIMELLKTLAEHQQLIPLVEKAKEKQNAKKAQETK
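system = Proteasome-associated human UCH37 deubiquitinase | amount = 0.15 nM proteasome as dispensed | medium = pH 7.4 Tris-HCl (50 mM) with ovalbumin, ATP-MgCl2, DTT | incubation = 30 min preincubation with enzyme, 25 min cleavage at room temperature | detection = AMC fluorescence 355/460 nm | read-out basis = percent inhibition | controls = no-proteasome and no-compound wells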
Apaf1 inhib = inhibitors of human Apaf-1 apoptosome; hit rate 0.71% among 330,000; reconstituted apoptosome caspase-3 activity, DEVD-Rh110 fluorescence; inhibition, % at 20 µM; O14727; active = inhibition of at least 40% at 20 µM;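 note: plate controls were DMSO wells for no effect and DEVD-CHO caspase inhibitor wells for full effect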
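Material: reconstituted apoptosome with Apaf-1, cytochrome c, caspase-9, procaspase-3, dATP. Technique: Rh110 fluorescence intensity. Buffer or medium: pH 7.5 Hepes buffer with CHAPS, BSA, DTT. Times: 30 min plus 50 min, RT.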
MEKK3 PB1 HTS = modulators (inhibitors or enhancers) of MEK5 binding to human MEKK3 PB1 domain. binding response (% of control), % at 10 µM. Q99759. hit rate 1.4% among 290,000. bead-based flow cytometry, Alexa488-MEK5 binding to MEKK3; actives lie on both sides; 0 = blocked by unlabeled MEK5, 100 = vehicle;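 active = binding response more than 3 SD above or below the average of its plate-row segment, actives on both sides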;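 note: Alexa488 bead fluorescence after subtracting the streptavidin-only scavenger bead signal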
UBC13 polyUb = blocks human UBC13 polyubiquitin chain formation; P61088; TR-FRET; inhibition, % at 20 µM; hit rate 0.47% among 330,000; AID 485273; in the data active = inhibition above about 45%, passing the limit was not always enough
Target sequence (P61088 whole entry, looked up): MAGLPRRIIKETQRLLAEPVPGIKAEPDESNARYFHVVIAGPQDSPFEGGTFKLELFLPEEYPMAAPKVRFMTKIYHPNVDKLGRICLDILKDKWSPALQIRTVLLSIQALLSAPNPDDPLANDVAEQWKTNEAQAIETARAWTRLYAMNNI
MEKK2wt confirm = raises or lowers MEK5 binding to wildtype human MEKK2, retest; hit rate 2.4% among 5,900; AID 1892; binding response (% of control), % at 10 µM; bead flow cytometry, Alexa488-MEK5 binding to MEKK2 WT; actives lie on both sides; shares compounds with MEKK3 PB1 HTS; in the data active = binding response below about 16% or above about 210%; inactive = in between
MEKK2mut-MEK5 = signal of MEK5 binding to mutant human MEKK2, retest; hit rate 2% among 5,900; bead flow cytometry, Alexa488-MEK5 binding to MEKK2 mutant; shares compounds with MEKK3 PB1 HTS; percent response, % at 10 µM; in the data active = percent response mostly above about 71%, no sharp cut-off; inactive = mostly below about 38%;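 note: higher means compound restores mutant binding toward wildtype level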
MEKK3 confirm = confirmation of inhibitors of MEK5 binding to human MEKK3. shares compounds with MEKK3 PB1 HTS. hit rate 1.8% among 5,900. binding response (% of control), % at 10 µM. bead flow cytometry, Alexa488-MEK5 binding to MEKK3; stronger effect = lower value;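 active = binding response below 72% of control, or above a set upper limit, though filed actives all read lower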;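 note: 100% = DMSO only wells and 0% = binding blocked by excess unlabeled MEK5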
* hit, by the source's call; i = inactive; · = not tested or not shown; [ ] = another dose, or the depositor's remark. This is a sample that favours compounds with a hit; in the whole collection about 3% have one here.

SMILES	MEKK2mut PB1 HTS	MEKK2 WT-MEK5	UCH37 inh	Apaf1 inhib	MEKK3 PB1 HTS	UBC13 polyUb	MEKK2wt confirm	MEKK2mut-MEK5	MEKK3 confirm
COc1ccc(NCC(=O)NN=C/C=C\c2ccccc2)cc1	·	·	7	·	·	·	·	·	·
CCN(C(=O)CSc1ccc(S(=O)(=O)N2CCOCC2)cn1)c1ccccc1	·	·	2	10	·	-3	·	·	·
N#C/C(=C\c1cc2ccccc2nc1N1CCOCC1)C(=O)Nc1ccc(N2CCOCC2)cc1	3	106	0	13	146*	-21	98	1	102
O=C1CNC(=O)/C1=C\N1CCCCC1	4	100	5	-17	99	-2	·	·	·
O=C(COC(=O)Cc1ccc(Cl)cc1)Nc1c(F)cccc1F	-3	95	0	-1	93	1	·	·	·
COc1ccc(/C(C)=N/OCC(=O)N=Nc2c(O)[nH]c3ccc(Br)cc23)cc1	-2	99	·	11	98	-22	·	·	·
COC(=O)C1=C(NC(=O)c2ccccc2C)CCS1	-15	54	-2	6	46*[inhibitor]	9	89	-30	92
CC1(c2ccccc2)NC(=O)N(CC(=O)NCCC2=CCCCC2)C1=O (centres undefined)	2	101	3	7	99	-13	·	·	·
O=C(COC(=O)c1ccccc1)NC1CCCC1	2	100	5	6	98	5	·	·	·
COc1ccccc1NCC(=O)N/N=C/C=C/c1ccccc1	3	96	·	-5	70*[inhibitor]	-10	99	-3	99
COC(=O)[C@]1(C)N[C@H](CN(C)C(=O)c2ccc(C(C)(C)C)cc2)[C@@H]2C(=O)N(Cc3ccccc3)C(=O)[C@@H]21	·	·	0	1	·	11	·	·	·
C/C=C/c1ccc(OCC(=O)Nc2cc(C(F)(F)F)ccc2N2CCOCC2)c(OC)c1	1	103	5	14	96	-6	·	·	·
CCCC(=O)C1=C(O)C(C(=O)OC)C(C)(C)CC1=NCCc1ccc(OC)c(OC)c1 (centres undefined)	-7	83	-2	-3	72*[inhibitor]	-2	106	5	105
NC(=O)CCn1c(C(=O)c2cccc([N+](=O)[O-])c2)c2ccccc2[n+]1[O-]	-3	97	2	-4	103	6	·	·	·
O=C(CCSCc1cccc(Cl)c1)NCCc1ccccc1	0	106	0	19	134*	7	105	7	105
Cc1nn(Cc2ccccc2)c2c1C(c1ccc(Cl)cc1)C(C#N)=C(N)O2 (centres undefined)	4	104	3	21	107	-4	·	·	·
CN1CCN(CCCNC(=O)c2ccc(/C=C3\Sc4ccccc4N(Cc4ccccc4F)C3=O)cc2)CC1	36	167*	-13	·	97	·	190	62	110
CCOC(=O)c1ccc(N2C(=O)CC(Nc3ccc(O)cc3)C2=O)cc1 (centres undefined)	28	110	2	-16	128*	-8	100	8	104
N=c1n(CC(=O)c2ccc([N+](=O)[O-])cc2)c2ccccc2n1Cc1ccc(Cl)cc1	50	138*	13	-2	108	26	154	58	108
Cc1ccc(OCCOc2ccc(Cl)cc2Cl)c([N+](=O)[O-])n1	13	165*	3	9	105	20	103	3	102
CCCn1nc(C(=O)OCC(=O)c2ccc3c(c2)NC(=O)CO3)c2ccccc2c1=O	7	97	5	19	132*	8	112	8	106
COC(=O)C1=C(C)Nc2nc(-c3ccccc3)nn2C1c1ccc(C)o1 (centres undefined)	-4	99	4	6	98	5	·	·	·
O=C(NCc1ccco1)NC12CC3CC(CC(C3)C1)C2	-13	91	0	15	81*[inhibitor]	-2	98	0	97
C=C1CCN([C@@H](CC(C)C)C(=O)N2CCCC2)S(=O)(=O)c2ccccc21	5	110	-2	3	107	4	·	·	·
Cc1ccc(OCCC(=O)Nc2ccc(C)c(F)c2)cc1	-5	102	0	0	100	8	·	·	·
SMILES	MEKK2mut PB1 HTS	MEKK2 WT-MEK5	UCH37 inh	Apaf1 inhib	MEKK3 PB1 HTS	UBC13 polyUb	MEKK2wt confirm	MEKK2mut-MEK5	MEKK3 confirm
CCCCNc1c([N+](=O)[O-])cc(C(=O)O)cc1[N+](=O)[O-]	0	107	8	2	138*	-16	103	1	102
Cc1nnc(Nc2ccccc2)n(N)c1=O	-21	-1.0*[inhibitor]	2	-2	0.0*[inhibitor]	7	104	7	104
Cc1ccc2c(c1)c1c3n2CCN=C3CCC1	-4	91	2	5	89	4	·	·	·
O=C(NCc1ccccc1)C(=O)Nc1nc(-c2ccccc2)cs1	14	105	-2	4	108	-12	·	·	·
COc1ccc(OC)c(/C=N/NC(=O)CCc2ccc(O)c(O)c2)c1	1	107	·	4	136*	20	94	-5	98
CCCNCc1cc(Br)ccc1OCC(=O)NCCc1ccccc1	-1	101	-1	1	111	0	·	·	·
CC(C)c1ccc(NC(=O)c2csnn2)cc1	11	108	-1	12	107	2	·	·	·
COc1ccc(NC(=S)N2c3ccccc3CC2C)cc1OC (centres undefined)	-5	85	7	11	74*[inhibitor]	-13	100	-1	102
Cc1ccc(S(=O)(=O)N2CC=C(c3ccc(F)cc3)CC2)cc1	3	106	1	10	140*	12	100	1	106
O=C(N/N=C/c1cccc2ccccc12)c1ccc(CN2CCOCC2)cc1	5	108	·	1	104	-2	·	·	·
CN(C)c1ccc(C=NNC2=NS(=O)(=O)c3ccccc32)cc1	·	·	9	·	·	·	·	·	·
COCCn1c(=O)[nH]c2cc(C(=O)NCCc3ccc(S(N)(=O)=O)cc3)ccc2c1=O	4	118	-25	2	135*	-2	100	-5	103
CC1CC(C)(C)NC(=S)O1 (centres undefined)	8	111	0	0	107	2	·	·	·
Cc1cccc(N2CCN(C(=O)c3ccc4nccnc4c3)CC2C)c1 (centres undefined)	·	·	1	4	·	-18	·	·	·
CN1C(=O)N(C)C2(c3ccccc3)N(C)C(=O)NC12c1ccccc1 (centres undefined)	-17	50	1	-6	35*[inhibitor]	-4	101	6	101
O=C1c2nccnc2C(=O)N1c1ccc(F)cc1	0	112	·	-10	130*	-16	105	6	100
